From ChEMBL document CHEMBL2010794, “Discovery of nor-seco himbacine analogs as thrombin receptor antagonists” (Bioorg Med Chem Lett, 2012)
Active and inactive are the calls of the source. No cut-off for these calls is given here.

Legend:
[1] = AUC (0 to 6 hrs) in rat at 10 mg/kg, po; type: ADME, organism-based; design: time < 6 hr, dose 10 mg/kg, route oral; conditions: plasma
Procedure, shortened: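 Rats given a single 10 mg/kg oral dose in 0.4% methylcellulose; plasma levels followed up to 6 h; AUC from 0 to 6 h reported in ng h/mL.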

[2] = target: T1, Proteinase-activated receptor 1 (Homo sapiens, UniProt P25116); assay: Displacement of [3H]haTRAP from human PAR1 after 1 hr by TopCount scintillation counting
T1 sequence (P25116 whole entry): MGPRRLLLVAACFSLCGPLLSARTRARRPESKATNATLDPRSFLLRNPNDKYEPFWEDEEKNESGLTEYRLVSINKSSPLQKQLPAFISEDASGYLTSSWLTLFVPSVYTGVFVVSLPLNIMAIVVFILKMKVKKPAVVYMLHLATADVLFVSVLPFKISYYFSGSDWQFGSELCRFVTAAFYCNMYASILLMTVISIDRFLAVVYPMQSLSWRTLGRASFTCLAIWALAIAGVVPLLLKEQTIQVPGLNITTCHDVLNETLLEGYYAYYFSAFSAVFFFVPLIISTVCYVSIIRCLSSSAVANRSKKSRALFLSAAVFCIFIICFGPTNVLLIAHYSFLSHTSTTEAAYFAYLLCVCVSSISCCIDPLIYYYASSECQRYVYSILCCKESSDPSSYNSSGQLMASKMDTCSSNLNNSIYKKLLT
Procedure, shortened: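 PAR-1 receptors isolated from human platelets; competition binding against [³H]haTRAP radioligand; values expressed as IC₅₀ (nM).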

[3] = test system: Cynomolgus monkey; assay: Ex-vivo inhibition of PAR1 in cynomolgus monkey assessed as inhibition of haTRAP-induced platelet aggregation at 3 mg/kg, po at 6 hrs by aggregometry; type: functional; conditions: Macaca fascicularis
Procedure, shortened: (§1)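 Cynomolgus monkeys dosed orally in 20% PEG-HPBCD (hydrochloride salt for the 7a-hydroxy series); blood sampled at various times up to 24 h; haTRAP added to whole blood at 1 µM to trigger aggregation, measured by aggregometer; result given as % reduction in haTRAP-induced aggregation at the stated dose and time.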

[4] = test system: Cynomolgus monkey; assay: Ex-vivo inhibition of PAR1 in cynomolgus monkey assessed as inhibition of haTRAP-induced platelet aggregation at 3 mg/kg, po at 24 hrs by aggregometry; type: functional; conditions: Macaca fascicularis; procedure, shortened: as §1
[5] = AUC (0 to 24 hrs) in cynomolgus monkey at 1 mg/kg, po; type: ADME, organism-based, Macaca fascicularis; design: time < 24 hr, dose 1 mg/kg, route oral; conditions: plasma
[6] = test system: Cynomolgus monkey; assay: Ex-vivo inhibition of PAR1 in cynomolgus monkey assessed as inhibition of haTRAP-induced platelet aggregation at 1 mg/kg, po up to 6 hrs by aggregometry; type: functional, organism-based; design: dose 1 mg/kg; conditions: Macaca fascicularis; procedure, shortened: as §1
[7] = AUC (0 to 24 hrs) in cynomolgus monkey plasma at 3 mg/kg, po; type: ADME, organism-based, Macaca fascicularis; design: time < 24 hr, dose 3 mg/kg, route oral
[8] = test system: Cynomolgus monkey; assay: Cmax in cynomolgus monkey plasma assessed as M+16 hydroxy metabolite at 3 mg/kg, po; type: ADME, organism-based, Macaca fascicularis; design: dose 3 mg/kg, route oral; conditions: in vivo
[9] = test system: Cynomolgus monkey; assay: AUC (0 to 24 hrs) in cynomolgus monkey plasma assessed as M+16 hydroxy metabolite at 3 mg/kg, po; type: ADME, organism-based, Macaca fascicularis; design: time < 24 hr, dose 3 mg/kg, route oral; conditions: in vivo
[10] = test system: Liver microsomes; assay: Prodrug activation in rat liver microsomes assessed as (3R,3aR,4S,5R,6S,7aS)-5-ethyl-4-((E)-2-(5-(3-fluorophenyl)pyridin-2-yl)vinyl)-7a-hydroxy-3,6-dimethylhexahydroisobenzofuran-1(3H)-one formation; design: species or system Microsome
[11] = Cmax in cynomolgus monkey plasma at 3 mg/kg, po; type: ADME, organism-based, Macaca fascicularis; design: dose 3 mg/kg, route oral
[12] = test system: Cynomolgus monkey; assay: Ex-vivo inhibition of PAR1 in cynomolgus monkey assessed as inhibition of haTRAP-induced platelet aggregation at 1 mg/kg, po at 24 hrs by aggregometry; type: functional; conditions: Macaca fascicularis; procedure, shortened: as §1

Structure (SMILES) | AUC(0-t) at 6 h [1] [ng·h/mL] | IC50 ([2]; read-out: IC50) [nM] | inhibition in vivo at 3 mg/kg [4] [%] | other results
CC[C@H]1[C@H](/C=C/c2ccc(-c3cccc(Cl)c3)cn2)[C@@H]2[C@@H](C)OC(=O)[C@@H]2C[C@@H]1C |  | 28 |  | 
CC[C@H]1[C@H](/C=C/c2ccc(-c3ccccc3Cl)cn2)[C@@H]2[C@@H](C)OC(=O)[C@@H]2C[C@@H]1C |  | 25 |  | 
CC[C@H]1[C@H](/C=C/c2ccc(-c3cccc(C)c3)cn2)[C@@H]2[C@@H](C)OC(=O)[C@@H]2C[C@@H]1C |  | 45 |  | 
CC[C@H]1[C@H](/C=C/c2ccc(N3CCCC3)cn2)[C@@H]2[C@@H](C)OC(=O)[C@]2(O)C[C@@H]1C [listing 1 of 2 here] |  |  |  | inhibition in vivo at 3 mg/kg [3]: 100%
CC[C@H]1[C@H](/C=C/c2ccc(-c3ccc(C#N)cc3)cn2)[C@@H]2[C@@H](C)OC(=O)[C@]2(O)C[C@@H]1C |  |  |  | IC50 [2]: Not Active
CC[C@H]1[C@H](/C=C/c2ccc(-c3cccc(F)c3)cn2)[C@@H]2[C@@H](C)OC(=O)[C@]2(O)C[C@@H]1C | 1140 | 27 | 100 | AUC(0-t) at 24 h [5]: 4280 ng·h/mL; inhibition [6]: Active
CC[C@H]1[C@H](/C=C/c2ccc(-c3ccoc3)cn2)[C@@H]2[C@@H](C)OC(=O)[C@]2(O)C[C@@H]1C.Cl |  |  | 35 | AUC(0-t) at 24 h [7]: 4110 ng·h/mL
CC[C@H]1[C@H](/C=C/c2ccc(-c3ccccc3F)cn2)[C@@H]2[C@@H](C)OC(=O)[C@@H]2C[C@@H]1C | 852 | 22 | 45 | 
CC[C@H]1[C@H](/C=C/c2ccc(N3CCCC3)cn2)[C@@H]2[C@@H](C)OC(=O)[C@]2(O)C[C@@H]1C [listing 2 of 2 here] | 486 | 64 |  | 
CC[C@H]1[C@H](/C=C/c2ccc(-c3cccc(C)c3)cn2)[C@@H]2[C@@H](C)OC(=O)[C@]2(O)C[C@@H]1C.Cl |  |  |  | AUC(0-t) at 24 h [7]: 2770 ng·h/mL; inhibition in vivo at 3 mg/kg [3]: 100%
CC[C@H]1[C@H](/C=C/c2ccc(-c3ccc(OC)cc3)cn2)[C@@H]2[C@@H](C)OC(=O)[C@]2(O)C[C@@H]1C |  | 451 |  | 
CC[C@H]1[C@H](/C=C/c2ccc(-c3ccsc3)cn2)[C@@H]2[C@@H](C)OC(=O)[C@]2(O)C[C@@H]1C.Cl |  |  | 90 | AUC(0-t) at 24 h [7]: 4740 ng·h/mL

The next lines start with results.

AUC(0-t) at 6 h [1] [ng·h/mL] | IC50 ([2]; read-out: IC50) [nM] | Structure (SMILES) | inhibition in vivo at 3 mg/kg [4] [%] | other results
1080 | 20 | CC[C@H]1[C@H](/C=C/c2ccc(-c3cccc(C#N)c3)cn2)[C@@H]2[C@@H](C)OC(=O)[C@]2(O)C[C@@H]1C |  | 
2440 | 18 | CC[C@H]1[C@H](/C=C/c2ccc(-c3cccc(OC)c3)cn2)[C@@H]2[C@@H](C)OC(=O)[C@]2(O)C[C@@H]1C |  | 
230 | 15 | CC[C@H]1[C@H](/C=C/c2ccc(-c3cccc(F)c3)cn2)[C@@H]2[C@@H](C)OC(=O)[C@@H]2C[C@@H]1C | 100 | AUC(0-t) at 24 h [7]: 451 ng·h/mL; Cmax [8]: 98 ng/mL; AUC [9]: 1400 ng·h/mL; Drug metabolism [10]: Active; Cmax [11]: 62 ng/mL; inhibition in vivo at 1 mg/kg [12]: 69%
672 | 8.8 | CC[C@H]1[C@H](/C=C/c2ccc(-c3ccccc3)cn2)[C@@H]2[C@@H](C)OC(=O)[C@@H]2C[C@@H]1C |  | 
1150 | 13 | CC[C@H]1[C@H](/C=C/c2ccc(-c3cccc(Cl)c3Cl)cn2)[C@@H]2[C@@H](C)OC(=O)[C@@H]2C[C@@H]1C | 95 | AUC(0-t) at 24 h [7]: 573 ng·h/mL; AUC [9]: 813 ng·h/mL
3300 | 6.4 | CC[C@H]1[C@H](/C=C/c2ccc(-c3ccccc3)cn2)[C@@H]2[C@@H](C)OC(=O)[C@]2(O)C[C@@H]1C |  | 
